Assay results from article PMC9742164 (ChemMedChem, 2022).
Converted amounts (≈) assume the structure as drawn.

Tests used:
E. coli DNA gyrase [1] = molecular target: T1, E. coli DNA gyrase (Escherichia coli, UniProt P0AES6); experiment: Gel-based DNA gyrase supercoiling inhibition assay; assay type: biochemical; settings: for Inhibition of E. coli DNA gyrase: polyphenol screen, in words; for IC50: supercoiling
[2] = molecular target: T2, E. coli DNA topoisomerase IV (Escherichia coli, UniProt P20083); experiment: Gel-based DNA relaxation assay by topoisomerase IV; assay type: biochemical; settings: for IC50: IC50 against E. coli topoisomerase IV, relaxation; for Inhibition of E. coli DNA topoisomerase IV: in words
T2 sequence (P20083 whole entry): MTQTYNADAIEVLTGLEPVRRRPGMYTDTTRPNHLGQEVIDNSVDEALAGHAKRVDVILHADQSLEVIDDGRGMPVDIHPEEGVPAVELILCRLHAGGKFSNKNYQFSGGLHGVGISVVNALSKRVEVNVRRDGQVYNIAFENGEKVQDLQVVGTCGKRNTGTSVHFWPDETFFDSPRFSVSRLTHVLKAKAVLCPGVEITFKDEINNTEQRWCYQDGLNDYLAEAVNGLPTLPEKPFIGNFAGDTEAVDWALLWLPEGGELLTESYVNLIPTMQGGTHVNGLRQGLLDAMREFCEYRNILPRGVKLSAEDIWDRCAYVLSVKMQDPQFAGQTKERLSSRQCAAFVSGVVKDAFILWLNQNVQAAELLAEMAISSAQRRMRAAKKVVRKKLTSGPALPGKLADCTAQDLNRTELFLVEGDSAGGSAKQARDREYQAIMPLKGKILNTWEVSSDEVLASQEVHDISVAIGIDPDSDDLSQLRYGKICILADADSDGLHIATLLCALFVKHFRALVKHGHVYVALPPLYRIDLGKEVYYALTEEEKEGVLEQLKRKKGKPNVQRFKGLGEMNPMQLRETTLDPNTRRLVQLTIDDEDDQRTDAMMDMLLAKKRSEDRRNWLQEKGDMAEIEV
T2 sequence (P0AFI2 whole entry, further chain): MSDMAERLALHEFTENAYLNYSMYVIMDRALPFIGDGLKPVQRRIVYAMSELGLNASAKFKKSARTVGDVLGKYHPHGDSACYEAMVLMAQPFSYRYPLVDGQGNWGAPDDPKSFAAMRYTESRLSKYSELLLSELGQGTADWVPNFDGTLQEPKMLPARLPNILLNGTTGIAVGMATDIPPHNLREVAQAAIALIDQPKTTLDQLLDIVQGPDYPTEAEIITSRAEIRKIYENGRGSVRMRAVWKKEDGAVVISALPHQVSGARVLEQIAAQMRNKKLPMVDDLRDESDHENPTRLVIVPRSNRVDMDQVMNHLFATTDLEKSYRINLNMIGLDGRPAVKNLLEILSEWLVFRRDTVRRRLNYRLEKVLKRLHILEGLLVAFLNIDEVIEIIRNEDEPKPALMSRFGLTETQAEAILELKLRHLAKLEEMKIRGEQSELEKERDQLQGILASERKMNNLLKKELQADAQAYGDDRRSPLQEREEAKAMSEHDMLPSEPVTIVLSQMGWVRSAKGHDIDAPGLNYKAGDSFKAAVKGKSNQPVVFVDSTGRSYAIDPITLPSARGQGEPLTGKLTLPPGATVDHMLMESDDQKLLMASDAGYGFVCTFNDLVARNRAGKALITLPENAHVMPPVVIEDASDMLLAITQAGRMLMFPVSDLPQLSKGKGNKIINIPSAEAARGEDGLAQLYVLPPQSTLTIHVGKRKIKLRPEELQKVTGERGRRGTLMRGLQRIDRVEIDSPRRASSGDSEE

E. coli ATCC 25922 = experiment: MIC broth microdilution; assay type: cell-based
MRSA ATCC 33591 = experiment: MIC broth microdilution; assay type: cell-based, methicillin-resistant Staphylococcus aureus
[3] = molecular target: T2, E. coli DNA topoisomerase IV; experiment: SDFQ-based DNA relaxation assay by topoisomerase IV; assay type: biochemical
E. coli DNA gyrase [4] = molecular target: T1, E. coli DNA gyrase; experiment: SDFQ-based DNA gyrase supercoiling inhibition assay; assay type: biochemical
S. aureus ATCC 14775 = experiment: MIC broth microdilution; assay type: cell-based
E. coli imp BAS3023 = assay type: cell-based; settings: E. coli imp BAS3023 (imp4213 permeability mutation)
B. subtilis ATCC 6633 = experiment: MIC broth microdilution; assay type: cell-based
[5] = molecular target: T2, E. coli DNA topoisomerase IV; experiment: Topoisomerase IV ATPase linked assay; assay type: biochemical; settings: in words; 100 μM (Figure 4e)
Summary of the method: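 Topoisomerase IV ATP hydrolysis was coupled to NADH oxidation via pyruvate kinase/lactate dehydrogenase, read at 340 nm, 37°C. Buffer: 10 mM Tris-HCl pH 7.5, 0.2 mM EDTA, 1 mM MgCl2, 1 mM DTT, 2% glycerol. Mix: relaxed pAB1, 0.8 mM phosphoenolpyruvate, 0.4 mM NADH. After 5 min preincubation, 2 mM ATP was added. Test compounds at 100 μM.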

E. coli DNA gyrase [6] = molecular target: T1, E. coli DNA gyrase; experiment: DNA gyrase ATPase linked assay; assay type: biochemical
Summary of the method: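 Pyruvate kinase/lactate dehydrogenase-coupled NADH assay at 37°C. Buffer: 10 mM Tris-HCl pH 7.5, 0.2 mM EDTA, 1 mM MgCl2, 1 mM DTT, 2% glycerol. Mix: 50 nM gyrase or GyrB, 200 ng relaxed pAB1, 0.8 mM phosphoenolpyruvate, 1.2 U PK, 1.7 U LDH, 0.4 mM NADH. After 5 min preincubation, 2 mM ATP started the reaction, read at A340. Double-reciprocal plot with or without test compound at 500 nM; single-point at 100 μM.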

[7] = molecular target: E. coli DNA topoisomerase I (Escherichia coli, UniProt P06612); experiment: DNA relaxation assay by E. coli DNA topoisomerase I; assay type: biochemical; settings: at 100 μM
E. coli DNA topoisomerase I, sequence (P06612 whole entry): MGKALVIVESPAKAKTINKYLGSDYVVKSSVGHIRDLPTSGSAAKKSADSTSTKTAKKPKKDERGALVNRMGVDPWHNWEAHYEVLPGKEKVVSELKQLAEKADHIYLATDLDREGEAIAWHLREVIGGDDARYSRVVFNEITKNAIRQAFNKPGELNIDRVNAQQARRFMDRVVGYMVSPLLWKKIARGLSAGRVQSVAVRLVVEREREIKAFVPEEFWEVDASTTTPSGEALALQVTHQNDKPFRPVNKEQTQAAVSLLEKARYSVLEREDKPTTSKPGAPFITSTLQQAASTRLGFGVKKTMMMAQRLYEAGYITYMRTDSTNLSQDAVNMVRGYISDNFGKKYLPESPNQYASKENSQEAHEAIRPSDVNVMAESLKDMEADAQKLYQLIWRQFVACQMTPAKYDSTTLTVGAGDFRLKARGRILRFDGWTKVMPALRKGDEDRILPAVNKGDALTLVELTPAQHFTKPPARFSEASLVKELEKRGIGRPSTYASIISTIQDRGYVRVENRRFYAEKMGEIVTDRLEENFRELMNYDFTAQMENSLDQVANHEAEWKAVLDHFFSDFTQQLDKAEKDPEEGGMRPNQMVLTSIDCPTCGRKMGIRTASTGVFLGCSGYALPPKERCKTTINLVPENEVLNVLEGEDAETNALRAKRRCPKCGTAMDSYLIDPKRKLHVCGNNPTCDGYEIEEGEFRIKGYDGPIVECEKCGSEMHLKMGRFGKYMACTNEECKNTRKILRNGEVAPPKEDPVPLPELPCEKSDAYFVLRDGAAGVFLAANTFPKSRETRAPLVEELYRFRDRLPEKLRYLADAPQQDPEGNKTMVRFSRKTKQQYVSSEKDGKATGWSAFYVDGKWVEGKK

[8] = molecular target: T3, human DNA topoisomerase I (Homo sapiens, UniProt P11387); experiment: DNA relaxation assay by human DNA topoisomerase I; assay type: biochemical; settings: at 100 μM
T3 sequence (P11387 1-765): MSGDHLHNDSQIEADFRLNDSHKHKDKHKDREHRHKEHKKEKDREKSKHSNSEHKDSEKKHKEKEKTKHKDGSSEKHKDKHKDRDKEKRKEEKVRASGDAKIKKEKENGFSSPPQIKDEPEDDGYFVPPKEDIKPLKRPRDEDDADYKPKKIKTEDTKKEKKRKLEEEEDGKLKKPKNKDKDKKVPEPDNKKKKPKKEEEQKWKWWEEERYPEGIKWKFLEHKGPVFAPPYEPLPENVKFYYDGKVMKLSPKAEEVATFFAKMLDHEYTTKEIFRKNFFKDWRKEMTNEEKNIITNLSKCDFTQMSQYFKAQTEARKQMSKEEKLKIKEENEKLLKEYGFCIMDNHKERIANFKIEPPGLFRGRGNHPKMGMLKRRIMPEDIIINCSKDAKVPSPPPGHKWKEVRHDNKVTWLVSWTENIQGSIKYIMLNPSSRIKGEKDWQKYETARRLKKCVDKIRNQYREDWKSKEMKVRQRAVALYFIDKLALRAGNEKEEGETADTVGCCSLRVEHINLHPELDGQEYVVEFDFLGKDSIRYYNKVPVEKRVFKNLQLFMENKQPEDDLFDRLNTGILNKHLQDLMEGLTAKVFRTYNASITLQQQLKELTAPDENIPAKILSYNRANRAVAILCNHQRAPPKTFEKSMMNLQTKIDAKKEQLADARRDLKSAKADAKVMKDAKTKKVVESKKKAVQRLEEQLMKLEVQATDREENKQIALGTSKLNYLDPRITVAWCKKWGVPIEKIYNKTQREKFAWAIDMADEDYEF

[9] = molecular target: human DNA topoisomerase IIα (Homo sapiens, UniProt P11388); experiment: DNA relaxation assay by human DNA topoisomerase IIα; assay type: biochemical; settings: at 100 μM
human DNA topoisomerase IIα, sequence (P11388 whole entry): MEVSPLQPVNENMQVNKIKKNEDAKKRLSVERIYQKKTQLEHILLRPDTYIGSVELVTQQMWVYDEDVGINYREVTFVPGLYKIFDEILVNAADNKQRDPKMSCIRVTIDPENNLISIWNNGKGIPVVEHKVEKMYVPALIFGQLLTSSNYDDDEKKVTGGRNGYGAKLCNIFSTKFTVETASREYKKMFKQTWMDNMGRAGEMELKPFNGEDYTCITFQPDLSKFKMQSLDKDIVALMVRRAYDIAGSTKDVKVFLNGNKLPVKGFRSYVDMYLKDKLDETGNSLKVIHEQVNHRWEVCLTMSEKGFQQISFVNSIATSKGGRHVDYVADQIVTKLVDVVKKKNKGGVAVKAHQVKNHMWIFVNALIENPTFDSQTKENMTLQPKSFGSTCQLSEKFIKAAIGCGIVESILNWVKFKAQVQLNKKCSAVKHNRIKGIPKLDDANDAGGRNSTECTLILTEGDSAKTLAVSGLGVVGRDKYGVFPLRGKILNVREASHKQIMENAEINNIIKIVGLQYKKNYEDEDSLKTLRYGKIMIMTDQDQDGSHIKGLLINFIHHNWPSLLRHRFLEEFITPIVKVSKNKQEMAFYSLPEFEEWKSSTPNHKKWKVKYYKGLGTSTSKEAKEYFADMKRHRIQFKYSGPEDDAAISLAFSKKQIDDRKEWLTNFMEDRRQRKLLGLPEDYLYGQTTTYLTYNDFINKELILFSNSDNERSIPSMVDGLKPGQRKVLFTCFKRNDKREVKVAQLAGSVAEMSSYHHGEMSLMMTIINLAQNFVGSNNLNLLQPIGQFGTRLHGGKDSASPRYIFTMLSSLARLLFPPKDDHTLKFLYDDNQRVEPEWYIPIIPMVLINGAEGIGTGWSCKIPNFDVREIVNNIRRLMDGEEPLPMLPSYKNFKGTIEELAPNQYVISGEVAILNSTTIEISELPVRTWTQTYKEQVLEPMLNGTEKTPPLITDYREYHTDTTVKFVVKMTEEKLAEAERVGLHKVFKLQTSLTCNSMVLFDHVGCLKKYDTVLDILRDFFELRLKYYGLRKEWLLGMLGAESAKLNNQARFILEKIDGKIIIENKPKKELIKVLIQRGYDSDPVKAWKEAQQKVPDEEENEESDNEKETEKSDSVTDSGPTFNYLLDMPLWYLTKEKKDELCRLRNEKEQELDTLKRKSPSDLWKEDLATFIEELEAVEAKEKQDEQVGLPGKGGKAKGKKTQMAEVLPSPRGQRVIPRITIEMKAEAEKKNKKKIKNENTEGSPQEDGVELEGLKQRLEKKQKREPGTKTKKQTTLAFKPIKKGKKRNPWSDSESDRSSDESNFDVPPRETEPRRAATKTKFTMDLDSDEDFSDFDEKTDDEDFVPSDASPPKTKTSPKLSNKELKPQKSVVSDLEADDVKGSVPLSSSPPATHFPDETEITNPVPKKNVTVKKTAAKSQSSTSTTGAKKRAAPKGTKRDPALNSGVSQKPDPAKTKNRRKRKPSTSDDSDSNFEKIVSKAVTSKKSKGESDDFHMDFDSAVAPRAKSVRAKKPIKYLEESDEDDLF

[10] = molecular target: T2, E. coli DNA topoisomerase IV; experiment: DNA decatenation assay by topoisomerase IV; assay type: biochemical
E. coli DNA gyrase [11] = molecular target: T1, E. coli DNA gyrase; experiment: DNA gyrase-mediated DNA cleavage assay; assay type: biochemical; settings: up to 200 μM digallic acid
Summary of the method: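 Plasmid pBR322 (250 ng) and 20 nM E. coli gyrase were incubated in gyrase buffer with test compound (0–200 μM) at 37°C for 15 min. Then 0.2% SDS and 0.1 mg/mL proteinase K were added to trap cleavage complexes, with 30 min more at 37°C. […] Products ran on 1% agarose containing 0.5 μg/mL ethidium bromide.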

[12] = Staphylococcus aureus, ATCC33591|MRSA
[13] = Staphylococcus aureus, ATCC14775
[14] = IC50 against E. coli DNA gyrase, Gel-based

Compound	IC50 ([2]; Gel-based) [µM]	MIC (E. coli ATCC 25922; Escherichia coli, ATCC25922) [µM]	MIC (MRSA ATCC 33591; [12]) [µM]	IC50 [3] [µM]	IC50 (E. coli DNA gyrase [4]) [µM]	MIC (S. aureus ATCC 14775; [13]) [µM]	IC50 (E. coli DNA gyrase [1]; [14]) [µM]	other results
O=C(/C=C/c1ccc(O)c(O)c1)O[C@@H]1CC(O)(C(=O)O)C[C@@H](OC(=O)/C=C/c2ccc(O)c(O)c2)C1O (stereo partly drawn) [3,5-dicaffeoylquinic acid, reference compound]								Inhibition of E. coli DNA gyrase (E. coli DNA gyrase [1]): strongly inhibit
CCCCCCCCCCCCOC(=O)c1cc(O)c(O)c(O)c1 [Dodecyl gallate, dodecyl gallate]	50	> 200	200 (≈ 67.7 µg/mL)	36.9	13.8	200 (≈ 67.7 µg/mL)	15	Inhibition of E. coli DNA topoisomerase IV [2]: strongly inhibit
O=C(O)c1cc(O)c(O)c(O)c1 [Gallic acid, gallic acid]	> 500						> 500	
O=C(O[C@@H]1Cc2c(O)cc(O)cc2O[C@@H]1c1cc(O)c(O)c(O)c1)c1cc(O)c(O)c(O)c1 [EGCG, epigallocatechin gallate, reference compound]								Inhibition of E. coli DNA gyrase (E. coli DNA gyrase [1]): strongly inhibit
CO[C@@H]1[C@@H](OC(N)=O)[C@@H](O)[C@H](Oc2ccc3c(O)c(NC(=O)c4ccc(O)c(CC=C(C)C)c4)c(=O)oc3c2C)OC1(C)C [Novobiocin, novobiocin, reference compound]		158 (≈ 96.5 µg/mL)	< 6.25			< 6.25		
O=C(Oc1ccc(-c2ccccc2)cc1)c1cc(O)c(O)c(O)c1 [Biphenyl gallate, biphenyl gallate]								MIC (E. coli ATCC 25922; E. coli ATCC 25922): >200 µM; MIC (E. coli imp BAS3023): 200 µM (≈ 64.5 µg/mL); MIC (MRSA ATCC 33591; MRSA ATCC 33591): 50 µM (≈ 16.1 µg/mL); MIC (B. subtilis ATCC 6633): 50 to 100 µM; MIC (S. aureus ATCC 14775; S. aureus ATCC 14775): 50 µM (≈ 16.1 µg/mL)
CCCCOC(=O)c1cc(O)c(O)c(O)c1 [Butyl gallate, butyl gallate]	> 100	> 200	> 200	> 100	> 100	> 200	> 100	
O=c1oc2c(O)c(O)cc3c(=O)oc4c(O)c(O)cc1c4c23 [ellagic acid, reference compound]								Inhibition of E. coli DNA gyrase (E. coli DNA gyrase [1]): strongly inhibit
O=C(Oc1ccccc1)c1cc(O)c(O)c(O)c1 [Phenyl gallate, phenyl gallate]								MIC (E. coli ATCC 25922; E. coli ATCC 25922): >200 µM; MIC (E. coli imp BAS3023): >200 µM; MIC (MRSA ATCC 33591; MRSA ATCC 33591): 200 µM (≈ 49.2 µg/mL); IC50 ([3]; read-out: IC50 against E. coli topoisomerase IV, SDFQ, relaxation, SDFQ): > 100 µM; MIC (B. subtilis ATCC 6633): >200 µM; IC50 (E. coli DNA gyrase [4]; read-out: IC50 against E. coli DNA gyrase, SDFQ, supercoiling, SDFQ): > 100 µM; MIC (S. aureus ATCC 14775; S. aureus ATCC 14775): 200 µM (≈ 49.2 µg/mL); IC50 (E. coli DNA gyrase [1]; read-out: IC50 against E. coli DNA gyrase, Gel-based, gel-based): > 100 µM
O=C(O)c1cc(O)c(O)c(OC(=O)c2cc(O)c(O)c(O)c2)c1 [Digallic acid, digallic acid]	8	> 200	200 (≈ 64.4 µg/mL)	7.3	1.9	200 (≈ 64.4 µg/mL)	2	Inhibition of ATPase activities of bacterial DNA topoisomerase IV [5]: inhibit; IC50 [2]: ~8 µM; Ki (E. coli DNA gyrase [6]): 0.347 µM; Vmax of gyrase ATPase (E. coli DNA gyrase [6]; in the presence of 500 nM of digallic acid, without inhibitor 16.3 ± 2.5 nM/s): 17.8 ± 5.0 nM/s; Inhibition of ATPase activities of E. coli DNA gyrase (E. coli DNA gyrase [6]; in words, 100 μM (Figure 3d)): greatly inhibit; Inhibition of E. coli DNA topoisomerase I [7]: do not inhibit; Inhibition of human DNA topoisomerase I [8]: do not inhibit; Inhibition of human DNA topoisomerase IIα [9]: do not inhibit; IC50 [10]: ~4 µM; Gyrase poisoning (gyrase-mediated DNA cleavage) (E. coli DNA gyrase [11]): not bacterial DNA gyrase poisons; IC50 (E. coli DNA gyrase [1]; IC50 against E. coli DNA gyrase, gel (Figure 1)): ~2 µM
tannic acid								IC50 (E. coli DNA gyrase [1]; read-out: IC50 against E. coli DNA gyrase, gel (Figure 1)): 1 µM
CCCCCCCCOC(=O)c1cc(O)c(O)c(O)c1 [Octyl gallate, octyl gallate]	50	> 200	100 (≈ 28.2 µg/mL)	41.2	26	200 (≈ 56.5 µg/mL)	50	Inhibition of E. coli DNA topoisomerase IV [2]: strongly inhibit
